Experimental data published in ChEMBL document CHEMBL5058577, “EUbOPEN Chemogenomics Library 2 (Multiplex)” (2022).

Tested on: Fibroblast
Experiment: Multiplex assay against human fibroblast
Assay type: toxicity, cell-based
Outline: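 Cells stained live at seeding with Hoechst33342, BioTracker Green Microtubule Cytoskeleton Dye, MitoTracker Red and Annexin V Alexa Fluor 680 were imaged on a CQ1 microscope at 37°C and 5% CO2 after compound addition. Their classification by CellPathfinder machine-learning gating ran from Hoechst high-intensity objects versus normal cells, to healthy, pyknosed or fragmented nuclei among normal cells, to mitotic or apoptotic among pyknosed cells. Tubulin, mitochondrial-mass and membrane-permeability phenotypes are per cents of healthy-nucleus cells.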

[1] = 12 h, 1 µM, compound concentration 1 uM, replicate 1
[2] = 12 h, 1 µM, compound concentration 1 uM, replicate 2
[3] = 12 h, 10 µM, compound concentration 10 uM, replicate 1
[4] = 12 h, 10 µM, compound concentration 10 uM, replicate 2
[5] = 24 h, 1 µM, compound concentration 1 uM, replicate 1
[6] = 24 h, 1 µM, compound concentration 1 uM, replicate 2
[7] = 24 h, 10 µM, compound concentration 10 uM, replicate 1
[8] = 24 h, 10 µM, compound concentration 10 uM, replicate 2
[9] = 48 h, 1 µM, compound concentration 1 uM, replicate 1
[10] = 48 h, 1 µM, compound concentration 1 uM, replicate 2
[11] = 48 h, 10 µM, compound concentration 10 uM, replicate 1
[12] = 48 h, 10 µM, compound concentration 10 uM, replicate 2

SMILES: COc1cccc2c1c(NS(=O)(=O)c1ccc(Cl)s1)nn2Cc1cccc(CNC(=O)C(C)(C)O)c1
- Population Apoptotic (%) [1]: 43%
- Population Fragmented Nuclei (%) [1]: 16%
- Population Healthy Nuclei (%) [1]: 66%
- Population Hoechst High Intensity Objects (%) [1]: 0%
- Population Membrane Permeable-Phenotype (%) [1]: 1%
- Population Mitochondria Different-Phenotype (%) [1]: 2%
- Population Mitotic Cells (%) [1]: 56%
- Population Normal (%) [1]: 99%
- Population Pyknosed Nuclei (%) [1]: 17%
- Population Tubulin-Different-Phenotype (%) [1]: 27%
- Total Cell Count [1]: 134
- Population Apoptotic (%) [2]: 33%
- Population Fragmented Nuclei (%) [2]: 26%
- Population Healthy Nuclei (%) [2]: 54%
- Population Membrane Permeable-Phenotype (%) [2]: 4%
- Population Mitochondria Different-Phenotype (%) [2]: 1%
- Population Mitotic Cells (%) [2]: 66%
- Population Normal (%) [2]: 100%
- Population Pyknosed Nuclei (%) [2]: 18%
- Population Tubulin-Different-Phenotype (%) [2]: 18%
- Total Cell Count [2]: 112
- Population Apoptotic (%) [3]: 42%
- Population Fragmented Nuclei (%) [3]: 13%
- Population Healthy Nuclei (%) [3]: 72%
- Population Hoechst High Intensity Objects (%) [3]: 2%
- Population Membrane Permeable-Phenotype (%) [3]: 1%
- Population Mitochondria Different-Phenotype (%) [3]: 11%
- Population Mitotic Cells (%) [3]: 57%
- Population Normal (%) [3]: 97%
- Population Pyknosed Nuclei (%) [3]: 13%
- Population Tubulin-Different-Phenotype (%) [3]: 37%
- Total Cell Count [3]: 211
- Population Apoptotic (%) [4]: 41%
- Population Fragmented Nuclei (%) [4]: 24%
- Population Healthy Nuclei (%) [4]: 55%
- Population Hoechst High Intensity Objects (%) [4]: 7%
- Population Membrane Permeable-Phenotype (%) [4]: 7%
- Population Mitochondria Different-Phenotype (%) [4]: 4%
- Population Mitotic Cells (%) [4]: 58%
- Population Normal (%) [4]: 92%
- Population Pyknosed Nuclei (%) [4]: 19%
- Population Tubulin-Different-Phenotype (%) [4]: 55%
- Total Cell Count [4]: 174
- Population Apoptotic (%) [5]: 55%
- Population Fragmented Nuclei (%) [5]: 19%
- Population Healthy Nuclei (%) [5]: 68%
- Population Hoechst High Intensity Objects (%) [5]: 2%
- Population Membrane Permeable-Phenotype (%) [5]: 2%
- Population Mitochondria Different-Phenotype (%) [5]: 3%
- Population Mitotic Cells (%) [5]: 44%
- Population Normal (%) [5]: 97%
- Population Pyknosed Nuclei (%) [5]: 12%
- Population Tubulin-Different-Phenotype (%) [5]: 28%
- Total Cell Count [5]: 144
- Population Apoptotic (%) [6]: 50%
- Population Fragmented Nuclei (%) [6]: 28%
- Population Healthy Nuclei (%) [6]: 49%
- Population Hoechst High Intensity Objects (%) [6]: 1%
- Population Membrane Permeable-Phenotype (%) [6]: 7%
- Population Mitochondria Different-Phenotype (%) [6]: 5%
- Population Mitotic Cells (%) [6]: 50%
- Population Normal (%) [6]: 98%
- Population Pyknosed Nuclei (%) [6]: 22%
- Population Tubulin-Different-Phenotype (%) [6]: 35%
- Total Cell Count [6]: 110
- Population Apoptotic (%) [7]: 48%
- Population Fragmented Nuclei (%) [7]: 11%
- Population Healthy Nuclei (%) [7]: 74%
- Population Hoechst High Intensity Objects (%) [7]: 2%
- Population Membrane Permeable-Phenotype (%) [7]: 1%
- Population Mitochondria Different-Phenotype (%) [7]: 7%
- Population Mitotic Cells (%) [7]: 52%
- Population Normal (%) [7]: 97%
- Population Pyknosed Nuclei (%) [7]: 13%
- Population Tubulin-Different-Phenotype (%) [7]: 30%
- Total Cell Count [7]: 190
- Population Apoptotic (%) [8]: 50%
- Population Fragmented Nuclei (%) [8]: 22%
- Population Healthy Nuclei (%) [8]: 55%
- Population Hoechst High Intensity Objects (%) [8]: 8%
- Population Membrane Permeable-Phenotype (%) [8]: 6%
- Population Mitochondria Different-Phenotype (%) [8]: 2%
- Population Mitotic Cells (%) [8]: 50%
- Population Normal (%) [8]: 92%
- Population Pyknosed Nuclei (%) [8]: 22%
- Population Tubulin-Different-Phenotype (%) [8]: 48%
- Total Cell Count [8]: 175
- Population Apoptotic (%) [9]: 62%
- Population Fragmented Nuclei (%) [9]: 21%
- Population Healthy Nuclei (%) [9]: 66%
- Population Hoechst High Intensity Objects (%) [9]: 5%
- Population Membrane Permeable-Phenotype (%) [9]: 1%
- Population Mitochondria Different-Phenotype (%) [9]: 5%
- Population Mitotic Cells (%) [9]: 37%
- Population Normal (%) [9]: 94%
- Population Pyknosed Nuclei (%) [9]: 12%
- Population Tubulin-Different-Phenotype (%) [9]: 30%
- Total Cell Count [9]: 135
- Population Apoptotic (%) [10]: 75%
- Population Fragmented Nuclei (%) [10]: 26%
- Population Healthy Nuclei (%) [10]: 60%
- Population Hoechst High Intensity Objects (%) [10]: 2%
- Population Membrane Permeable-Phenotype (%) [10]: 8%
- Population Mitochondria Different-Phenotype (%) [10]: 3%
- Population Mitotic Cells (%) [10]: 25%
- Population Normal (%) [10]: 97%
- Population Tubulin-Different-Phenotype (%) [10]: 55%
- Total Cell Count [10]: 99
- Population Apoptotic (%) [11]: 63%
- Population Fragmented Nuclei (%) [11]: 13%
- Population Healthy Nuclei (%) [11]: 73%
- Population Hoechst High Intensity Objects (%) [11]: 5%
- Population Membrane Permeable-Phenotype (%) [11]: 3%
- Population Mitochondria Different-Phenotype (%) [11]: 10%
- Population Mitotic Cells (%) [11]: 36%
- Population Normal (%) [11]: 94%
- Population Pyknosed Nuclei (%) [11]: 12%
- Population Tubulin-Different-Phenotype (%) [11]: 40%
- Total Cell Count [11]: 187
- Population Apoptotic (%) [12]: 51%
- Population Fragmented Nuclei (%) [12]: 33%
- Population Healthy Nuclei (%) [12]: 49%
- Population Hoechst High Intensity Objects (%) [12]: 6%
- Population Mitochondria Different-Phenotype (%) [12]: 4%
- Population Mitotic Cells (%) [12]: 48%
- Population Normal (%) [12]: 93%
- Population Pyknosed Nuclei (%) [12]: 17%
- Population Tubulin-Different-Phenotype (%) [12]: 43%
